From ChEMBL document CHEMBL2311431, “Synthesis and biological evaluation of some 5-arylidene-2-(1,3-thiazol-2-ylimino)-1,3-thiazolidin-4-ones as dual anti-inflammatory/antimicrobial agents” (Bioorg Med Chem, 2013)
Values after ≈ are worked out from the molar mass of the structure shown.

Test system: Talaromyces funiculosus
Experiment: Antifungal activity against Penicillium funiculosum ATCC 36839 after 72 hrs by serial dilution technique
Type: functional
Conditions: ATCC 36839, 72 h
In short: (§1)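 Serial dilution in malt broth; compounds from 1 mg/ml stocks in 5% DMSO; 72 h at 28 °C. MIC is the lowest concentration with no visible growth under a binocular microscope. Run in duplicate, repeated three times.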

Compound	MIC
Cc1csc(/N=C2\NC(=O)/C(=C/c3ccccc3Cl)S2)n1	17.9 µM (≈ 6.01 µg/mL)
O=C1N/C(=N\c2nc(-c3ccccc3)cs2)S/C1=C\c1cccc(Cl)c1	19 µM (≈ 7.56 µg/mL)

Molecular target: T1, Prostaglandin G/H synthase 1 (Ovis aries) (UniProt P05979)
T1 sequence (whole entry): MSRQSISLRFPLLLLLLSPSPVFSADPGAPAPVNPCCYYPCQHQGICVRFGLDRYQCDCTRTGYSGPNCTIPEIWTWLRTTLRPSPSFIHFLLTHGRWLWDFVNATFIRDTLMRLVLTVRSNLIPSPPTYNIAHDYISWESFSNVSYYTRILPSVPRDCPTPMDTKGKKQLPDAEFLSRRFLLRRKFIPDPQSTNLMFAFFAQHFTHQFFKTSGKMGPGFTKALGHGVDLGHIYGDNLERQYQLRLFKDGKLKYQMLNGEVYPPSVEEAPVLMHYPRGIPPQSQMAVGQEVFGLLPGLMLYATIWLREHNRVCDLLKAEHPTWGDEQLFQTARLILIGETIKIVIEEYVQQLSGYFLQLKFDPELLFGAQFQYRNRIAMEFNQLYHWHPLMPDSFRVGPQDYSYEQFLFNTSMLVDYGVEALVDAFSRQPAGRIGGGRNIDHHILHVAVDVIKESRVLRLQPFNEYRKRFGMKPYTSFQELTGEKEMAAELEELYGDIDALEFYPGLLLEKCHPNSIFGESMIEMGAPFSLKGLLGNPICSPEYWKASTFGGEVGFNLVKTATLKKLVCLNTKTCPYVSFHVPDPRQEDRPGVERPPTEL
Experiment: Inhibition of ovine COX1 assessed as inhibition of PGF2a production by enzyme immunoassay
Design: concentration or dose not given beside the values
Conditions: concentration not given here
In short: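 Ovine COX-1 from a commercial screening kit, tested with 0.1 µM arachidonic acid, which is below the saturating level. COX-derived PGH2 is reduced by SnCl2 to PGF2a, quantified by enzyme immunoassay with a broad prostaglandin antibody. At least triplicate.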

Compound	inhibition
Cc1csc(/N=C2\NC(=O)/C(=C/c3ccccc3Cl)S2)n1	97%
O=C1N/C(=N\c2nc(-c3ccccc3)cs2)S/C1=C\c1cccc(Cl)c1	65%

Test system: Aspergillus flavus
Experiment: Fungicidal activity against Aspergillus flavus ATCC 9643 after 72 hrs by serial subcultivation method
Type: functional
Conditions: ATCC 9643, 72 h

Compound	MFC
Cc1csc(/N=C2\NC(=O)/C(=C/c3ccccc3Cl)S2)n1	20.9 µM (≈ 7.02 µg/mL)
O=C1N/C(=N\c2nc(-c3ccccc3)cs2)S/C1=C\c1cccc(Cl)c1	25.2 µM (≈ 10 µg/mL)

Test system: Aspergillus fumigatus
Experiment: Fungicidal activity against Aspergillus fumigatus after 72 hrs by serial subcultivation method
Type: functional
Conditions: not given

Compound	MFC
Cc1csc(/N=C2\NC(=O)/C(=C/c3ccccc3Cl)S2)n1	20.9 µM (≈ 7.02 µg/mL)
O=C1N/C(=N\c2nc(-c3ccccc3)cs2)S/C1=C\c1cccc(Cl)c1	25.2 µM (≈ 10 µg/mL)

Test system: Aspergillus niger
Experiment: Fungicidal activity against Aspergillus niger ATCC 6275 after 72 hrs by serial subcultivation method
Type: functional
Conditions: ATCC 6275, 72 h

Compound	MFC
Cc1csc(/N=C2\NC(=O)/C(=C/c3ccccc3Cl)S2)n1	20.9 µM (≈ 7.02 µg/mL)
O=C1N/C(=N\c2nc(-c3ccccc3)cs2)S/C1=C\c1cccc(Cl)c1	25.2 µM (≈ 10 µg/mL)

Test system: Staphylococcus aureus
Experiment: Antibacterial activity against Staphylococcus aureus ATCC 6538 after 24 hr by microdilution test
Type: functional
Conditions: ATCC 6538, 24 h
In short: (§2)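 Broth microdilution in LB medium, about 1.0×10^4 cfu per well; compounds from 1 mg/ml stocks in 5% DMSO. Incubated 24 h. MIC is the lowest concentration with no visible growth under a binocular microscope. Run in duplicate, repeated three times.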

Compound	MIC
Cc1csc(/N=C2\NC(=O)/C(=C/c3ccccc3Cl)S2)n1	59.6 µM (≈ 20 µg/mL)
O=C1N/C(=N\c2nc(-c3ccccc3)cs2)S/C1=C\c1cccc(Cl)c1	25.2 µM (≈ 10 µg/mL)

Molecular target: not listed separately
Experiment: Inhibition of soybean lipoxygenase assessed as inhibition of sodium linolate conversion to 13-hydroperoxylinoleic acid after 4 mins by spectrophotometry
Design: species or system Glycine max
Conditions: read-out: IC50

Compound	IC50
Cc1csc(/N=C2\NC(=O)/C(=C/c3ccccc3Cl)S2)n1	79 µM
O=C1N/C(=N\c2nc(-c3ccccc3)cs2)S/C1=C\c1cccc(Cl)c1	88 µM

Test system: Listeria monocytogenes
Experiment: Bactericidal activity against Listeria monocytogenes NCTC 7973 after 72 hrs by serial subcultivation method
Type: functional
Conditions: NCTC 7973, 72 h

Compound	MBC
Cc1csc(/N=C2\NC(=O)/C(=C/c3ccccc3Cl)S2)n1	119 µM (≈ 40 µg/mL)
O=C1N/C(=N\c2nc(-c3ccccc3)cs2)S/C1=C\c1cccc(Cl)c1	50.4 µM (≈ 20.1 µg/mL)

Test system: Aspergillus flavus
Experiment: Antifungal activity against Aspergillus flavus ATCC 9643 after 72 hrs by serial dilution technique
Type: functional
Conditions: ATCC 9643, 72 h
In short: as §1

Compound	MIC
Cc1csc(/N=C2\NC(=O)/C(=C/c3ccccc3Cl)S2)n1	20.9 µM (≈ 7.02 µg/mL)
O=C1N/C(=N\c2nc(-c3ccccc3)cs2)S/C1=C\c1cccc(Cl)c1	19 µM (≈ 7.56 µg/mL)

Test system: Aspergillus fumigatus
Experiment: Antifungal activity against Aspergillus fumigatus after 72 hrs by serial dilution technique
Type: functional
Conditions: not given
In short: as §1

Compound	MIC
Cc1csc(/N=C2\NC(=O)/C(=C/c3ccccc3Cl)S2)n1	17.9 µM (≈ 6.01 µg/mL)
O=C1N/C(=N\c2nc(-c3ccccc3)cs2)S/C1=C\c1cccc(Cl)c1	19 µM (≈ 7.56 µg/mL)

Test system: Staphylococcus aureus
Experiment: Bactericidal activity against Staphylococcus aureus ATCC 6538 after 72 hrs by serial subcultivation method
Type: functional
Conditions: ATCC 6538, 72 h

Compound	MBC
Cc1csc(/N=C2\NC(=O)/C(=C/c3ccccc3Cl)S2)n1	119 µM (≈ 40 µg/mL)
O=C1N/C(=N\c2nc(-c3ccccc3)cs2)S/C1=C\c1cccc(Cl)c1	50.4 µM (≈ 20.1 µg/mL)

Test system: Aspergillus niger
Experiment: Antifungal activity against Aspergillus niger ATCC 6275 after 72 hrs by serial dilution technique
Type: functional
Conditions: ATCC 6275, 72 h
In short: as §1

Compound	MIC
Cc1csc(/N=C2\NC(=O)/C(=C/c3ccccc3Cl)S2)n1	14.9 µM (≈ 5 µg/mL)
O=C1N/C(=N\c2nc(-c3ccccc3)cs2)S/C1=C\c1cccc(Cl)c1	19 µM (≈ 7.56 µg/mL)

Test system: Escherichia coli
Experiment: Bactericidal activity against Escherichia coli ATCC 35210 after 72 hrs by serial subcultivation method
Type: functional
Conditions: ATCC 35210, 72 h

Compound	MBC
Cc1csc(/N=C2\NC(=O)/C(=C/c3ccccc3Cl)S2)n1	119 µM (≈ 40 µg/mL)
O=C1N/C(=N\c2nc(-c3ccccc3)cs2)S/C1=C\c1cccc(Cl)c1	50.4 µM (≈ 20.1 µg/mL)

Test system: Trichoderma viride
Experiment: Fungicidal activity against Trichoderma viride IAM 5061 after 72 hrs by serial subcultivation method
Type: functional
Conditions: IAM 5061, 72 h

Compound	MFC
Cc1csc(/N=C2\NC(=O)/C(=C/c3ccccc3Cl)S2)n1	20.9 µM (≈ 7.02 µg/mL)
O=C1N/C(=N\c2nc(-c3ccccc3)cs2)S/C1=C\c1cccc(Cl)c1	25.2 µM (≈ 10 µg/mL)

Test system: Penicillium ochrochloron
Experiment: Antifungal activity against Penicillium ochrochloron ATCC 9112 after 72 hrs by serial dilution technique
Type: functional
Conditions: ATCC 9112, 72 h
In short: as §1

Compound	MIC
Cc1csc(/N=C2\NC(=O)/C(=C/c3ccccc3Cl)S2)n1	14.9 µM (≈ 5 µg/mL)
O=C1N/C(=N\c2nc(-c3ccccc3)cs2)S/C1=C\c1cccc(Cl)c1	19 µM (≈ 7.56 µg/mL)

Test system: Pseudomonas aeruginosa
Experiment: Bactericidal activity against Pseudomonas aeruginosa ATCC 27853 after 72 hrs by serial subcultivation method
Type: functional
Conditions: ATCC 27853, 72 h

Compound	MBC
Cc1csc(/N=C2\NC(=O)/C(=C/c3ccccc3Cl)S2)n1	119 µM (≈ 40 µg/mL)
O=C1N/C(=N\c2nc(-c3ccccc3)cs2)S/C1=C\c1cccc(Cl)c1	50.4 µM (≈ 20.1 µg/mL)

Test system: Mus musculus
Experiment: Antiinflammatory activity in AKR mouse assessed as inhibition of carrageenan-induced paw edema at 0.01 mmol/kg, ip measured after 3.5 hrs of carrageenan-challenge
Type: functional
Conditions: not given
In short: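 AKR mice of both sexes (pregnant females excluded), 6-10 per group, fasted during the experiment. Edema induced by intradermal 0.05 mL of 2% carrageenin into the right hind paw. Compound given at 0.01 mmol/kg ip, suspended in water with Tween-80, at the same time as carrageenin.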

Compound	inhibition in vivo at 10 µmol/kg
Cc1csc(/N=C2\NC(=O)/C(=C/c3ccccc3Cl)S2)n1	43%
O=C1N/C(=N\c2nc(-c3ccccc3)cs2)S/C1=C\c1cccc(Cl)c1	51%

Test system: Micrococcus flavus
Experiment: Antibacterial activity against Micrococcus flavus ATCC 10240 after 24 hr by microdilution test
Type: functional
Conditions: ATCC 10240, 24 h
In short: as §2

Compound	MIC
Cc1csc(/N=C2\NC(=O)/C(=C/c3ccccc3Cl)S2)n1	29.8 µM (≈ 10 µg/mL)
O=C1N/C(=N\c2nc(-c3ccccc3)cs2)S/C1=C\c1cccc(Cl)c1	25.2 µM (≈ 10 µg/mL)

Test system: Escherichia coli
Experiment: Antibacterial activity against Escherichia coli ATCC 35210 after 24 hr by microdilution test
Type: functional
Conditions: ATCC 35210, 24 h
In short: as §2

Compound	MIC
Cc1csc(/N=C2\NC(=O)/C(=C/c3ccccc3Cl)S2)n1	119 µM (≈ 40 µg/mL)
O=C1N/C(=N\c2nc(-c3ccccc3)cs2)S/C1=C\c1cccc(Cl)c1	25.2 µM (≈ 10 µg/mL)

Test system: Listeria monocytogenes
Experiment: Antibacterial activity against Listeria monocytogenes NCTC 7973 after 24 hr by microdilution test
Type: functional
Conditions: NCTC 7973, 24 h
In short: as §2

Compound	MIC
Cc1csc(/N=C2\NC(=O)/C(=C/c3ccccc3Cl)S2)n1	119 µM (≈ 40 µg/mL)
O=C1N/C(=N\c2nc(-c3ccccc3)cs2)S/C1=C\c1cccc(Cl)c1	25.2 µM (≈ 10 µg/mL)

Test system: Talaromyces funiculosus
Experiment: Fungicidal activity against Penicillium funiculosum ATCC 36839 after 72 hrs by serial subcultivation method
Type: functional
Conditions: ATCC 36839, 72 h

Compound	MFC
Cc1csc(/N=C2\NC(=O)/C(=C/c3ccccc3Cl)S2)n1	20.9 µM (≈ 7.02 µg/mL)
O=C1N/C(=N\c2nc(-c3ccccc3)cs2)S/C1=C\c1cccc(Cl)c1	25.2 µM (≈ 10 µg/mL)

Test system: Micrococcus flavus
Experiment: Bactericidal activity against Micrococcus flavus ATCC 10240 after 72 hrs by serial subcultivation method
Type: functional
Conditions: ATCC 10240, 72 h

Compound	MBC
Cc1csc(/N=C2\NC(=O)/C(=C/c3ccccc3Cl)S2)n1	59.6 µM (≈ 20 µg/mL)
O=C1N/C(=N\c2nc(-c3ccccc3)cs2)S/C1=C\c1cccc(Cl)c1	50.4 µM (≈ 20.1 µg/mL)

Test system: Bacillus cereus
Experiment: Bactericidal activity against Bacillus cereus clinical isolate after 72 hrs by serial subcultivation method
Type: functional
Conditions: not given

Compound	MBC
Cc1csc(/N=C2\NC(=O)/C(=C/c3ccccc3Cl)S2)n1	119 µM (≈ 40 µg/mL)
O=C1N/C(=N\c2nc(-c3ccccc3)cs2)S/C1=C\c1cccc(Cl)c1	25.2 µM (≈ 10 µg/mL)

Test system: Mus musculus
Experiment: Acute toxicity in AKR mouse up to 0.5 mmol/kg, ip
Type: organism-based
Conditions: in vivo

Compound	Activity
Cc1csc(/N=C2\NC(=O)/C(=C/c3ccccc3Cl)S2)n1	Non-toxic
O=C1N/C(=N\c2nc(-c3ccccc3)cs2)S/C1=C\c1cccc(Cl)c1	Non-toxic

Test system: Trichoderma viride
Experiment: Antifungal activity against Trichoderma viride IAM 5061 after 72 hrs by serial dilution technique
Type: functional
Conditions: IAM 5061, 72 h
In short: as §1

Compound	MIC
Cc1csc(/N=C2\NC(=O)/C(=C/c3ccccc3Cl)S2)n1	17.9 µM (≈ 6.01 µg/mL)
O=C1N/C(=N\c2nc(-c3ccccc3)cs2)S/C1=C\c1cccc(Cl)c1	12.6 µM (≈ 5.01 µg/mL)

Test system: Penicillium ochrochloron
Experiment: Fungicidal activity against Penicillium ochrochloron ATCC 9112 after 72 hrs by serial subcultivation method
Type: functional
Conditions: ATCC 9112, 72 h

Compound	MFC
Cc1csc(/N=C2\NC(=O)/C(=C/c3ccccc3Cl)S2)n1	20.9 µM (≈ 7.02 µg/mL)
O=C1N/C(=N\c2nc(-c3ccccc3)cs2)S/C1=C\c1cccc(Cl)c1	25.2 µM (≈ 10 µg/mL)

Test system: Bacillus cereus
Experiment: Antibacterial activity against Bacillus cereus clinical isolate after 24 hr by microdilution test
Type: functional
Conditions: not given
In short: as §2

Compound	MIC
Cc1csc(/N=C2\NC(=O)/C(=C/c3ccccc3Cl)S2)n1	59.6 µM (≈ 20 µg/mL)
O=C1N/C(=N\c2nc(-c3ccccc3)cs2)S/C1=C\c1cccc(Cl)c1	25.2 µM (≈ 10 µg/mL)

Test system: Pseudomonas aeruginosa
Experiment: Antibacterial activity against Pseudomonas aeruginosa ATCC 27853 after 24 hr by microdilution test
Type: functional
Conditions: ATCC 27853, 24 h
In short: as §2

Compound	MIC
Cc1csc(/N=C2\NC(=O)/C(=C/c3ccccc3Cl)S2)n1	59.6 µM (≈ 20 µg/mL)
O=C1N/C(=N\c2nc(-c3ccccc3)cs2)S/C1=C\c1cccc(Cl)c1	25.2 µM (≈ 10 µg/mL)
